Active and inactive are the calls of the source. No cut-off for these calls is given here.

The nature of assay [1]: Binding affinity to Hsp90 after 4 hrs by GM-FITC based fluorescence polarization assay. Summed up:
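Commercial Hsp90 at 30 nM was mixed with GM-FITC tracer at 5 nM and serially diluted compound. Buffer: 20 mM HEPES(K) pH 7.3, 50 mM KCl, 5 mM MgCl2, 20 mM Na2MoO4, 0.01% NP40, with fresh 0.1 mg/ml bovine gamma globulin and 2 mM DTT. Shaken 4 h at 4 °C, then FP read in mP. IC50 is the concentration displacing 50% of tracer, from triplicate wells by nonlinear least-squares fit.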
(In fluorescence polarisation assays a small probe gives low polarisation when free and higher when bound to something large.)

In the next assay the test system is NCI-H460. Description: Cytotoxicity against human NCI-H460 cells after 72 hrs. It is filed as functional, cell-based. The note with it: NCI-H460, 72 h. The gist of the method:
(§1)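 Compounds were dissolved fresh in DMSO and diluted in culture medium. Cells were exposed for 72 h at 37 °C in medium with 10% heat-inactivated FBS under 5% CO2. IC50 reported ± SD. STO cells were grown in 50/50 DMEM-Ham's F12 with 10% FBS and 2 mM L-Gln.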

The nature of assay [2]: Cytotoxicity against human STO cells after 72 hrs. It is filed as functional, cell-based. The gist of the method: as §1
For assay [3], the system named is A-431. The experiment in a line: Cytotoxicity against human A431 cells after 72 hrs. The assay is classed as functional, cell-based. The note with it: A-431, 72 h.
Assay [4] concerns the target T1, Heat shock protein HSP90 (Homo sapiens) (UniProt P07900+P08238). The experiment in a line: Inhibition of Hsp90 in human A431 cells assessed as down-regulation of EGFR expression at 22 nM after 24 hrs by Western blotting analysis. It is filed as cell-based. Particulars: A-431. The gist of the method: (§2)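 Cells were treated 24 h with drug freshly made in DMSO and diluted in medium with 10% FBS. Where a single level was used, it was 22 nM. Lysates: cells rinsed twice in ice-cold PBS with 0.1 mM orthovanadate, then lysed in hot sample buffer. Protein was quantified by BCA, run on SDS-PAGE and blotted to nitrocellulose. Detection used HRP secondary antibodies and chemiluminescence, with actin as loading control.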
(A western blot detects proteins with antibodies after separation by electrophoresis.)

Assay [5] has as its target T1, Heat shock protein HSP90 (Homo sapiens). The experiment in a line: Inhibition of Hsp90 in human A431 cells assessed as down-regulation of Cdk4 expression at 22 nM after 24 hrs by Western blotting analysis. It is filed as cell-based. Particulars: A-431. Summed up: as §2
Assay [6] has the same target. Description: Inhibition of Hsp90 in human A431 cells assessed as down-regulation of Raf expression at 22 nM after 24 hrs by Western blotting analysis. Particulars: A-431. It is filed as cell-based. Summed up: as §2
Assay [7] shares this target. The experiment in a line: Inhibition of Hsp90 in human A431 cells assessed as down-regulation of survivin expression at 22 nM after 24 hrs by Western blotting analysis. The assay is classed as cell-based. The note with it: A-431. Summed up:
as §2

Assay [8] shares this target. Description: Inhibition of Hsp90 in human STO cells assessed as down-regulation of Cdk4 expression at 22 nM after 24 hrs by Western blotting analysis. The assay is classed as cell-based. Summed up:
as §2

Assay [9] has the same target. The experiment in a line: Inhibition of Hsp90 in human STO cells assessed as down-regulation of Raf expression at 22 nM after 24 hrs by Western blotting analysis. The assay is classed as cell-based. The gist of the method:
as §2

The target is the same in assay [10]. The experiment in a line: Inhibition of Hsp90 in human STO cells assessed as down-regulation of survivin expression at 22 nM after 24 hrs by Western blotting analysis. The assay is classed as cell-based. The gist of the method: as §2
Assay [11] shares this target. Description: Inhibition of Hsp90 in human A431 cells assessed as up-regulation of Hsp70 in human A431 cells after 24 hrs by Western blotting analysis. The assay is classed as cell-based. Particulars: A-431. Summed up:
as §2

Assay [12] has as its system A-431. Description: Antitumor activity against human A431 cells xenografted in athymic nude Swiss mouse assessed as tumor growth inhibition at 10 mg/kg, po qd for 4 days per week for 3 weeks. Particulars: read-out: GI. It is filed as functional. Summed up: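 Female athymic Swiss nude mice, 8–10 weeks old, bearing A431 squamous carcinoma xenografts. Drug dissolved in physiologic saline and given orally at 10 mg/kg, qdx4d/week for 3 weeks. Dosing started when tumours were just palpable. Tumour growth inhibition was assessed.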
(A xenograft is tissue or cells of one species grown in another, often human tumour cells in immunodeficient mice.)

Assay [13] addresses T1, Heat shock protein HSP90 (Homo sapiens). Description: Inhibition of Hsp90 in human A431 cells assessed as down-regulation of EGFR expression after 24 hrs by Western blotting analysis. It is filed as cell-based. The note with it: A-431. Summed up:
as §2

The target is the same in assay [14]. Description: Inhibition of Hsp90 in human A431 cells assessed as down-regulation of Akt expression after 24 hrs by Western blotting analysis. The assay is classed as cell-based. The note with it: A-431. Summed up:
as §2

Assay [15] shares this target. Description: Inhibition of Hsp90 in human A431 cells assessed as down-regulation of Cdk4 expression after 24 hrs by Western blotting analysis. The note with it: A-431. The assay is classed as cell-based. The gist of the method:
as §2

Assay [16] shares this target. Description: Inhibition of Hsp90 in human A431 cells assessed as down-regulation of survivin expression after 24 hrs by Western blotting analysis. It is filed as cell-based. Particulars: A-431. The gist of the method:
as §2

Regarding `O=C1c2ccccc2C(=O)c2c(-c3cc[n+](Cc4ccccc4)cc3)noc21.[Br-]`, the IC50 in [1] turned out to be 34 nM; with NCI-H460 it was 18 nM; in assay [2], 2.2 nM; in the assay on A-431 [3] it was 1.6 nM. Besides, in assay [1], the pIC50 worked out at 7.47. Moreover, the inhibition entry in [4], in assay [5], in assay [6], in assay [7], in [8] and in [9] was “Active” each time. For the same compound, the inhibition entry in assay [10] was “Active”. Moreover, in assay [11], the inhibition result was “Dose-dependent effect”. For the same compound, the inhibition in vivo at 10 mg/kg in the assay on A-431 [12] stood at 50%.
Regarding `Cl.O=C1c2ccncc2C(=O)c2c(-c3ccc(OCCN4CCOCC4)cc3)noc21`, the IC50 was < 5 nM in assay [1], 41 nM with NCI-H460, 54 nM in [2] and 20 nM in the assay with A-431 [3]. For the same compound, the pIC50 in assay [1] was 8.47. Besides, the inhibition result in [13], in [14], in [15], in assay [16] and in assay [11] was “Dose-dependent effect” each time.

As usually defined, the IC50 is the concentration that gives 50% inhibition. As usually defined, the pIC50 is −log10 of the IC50, conventionally taken in molar units. A high value points to a small IC50.

(Values after ChEMBL document CHEMBL2034908, “Isoxazolo(aza)naphthoquinones: a new class of cytotoxic Hsp90 inhibitors” (Eur J Med Chem, 2012).)
